Reference: ChEMBL document CHEMBL5360580 (Eur J Med Chem, 2023)

What was measured:
SARS-CoV-2 [1] = assay: Antiviral activity against SARS-CoV-2 infected in African green monkey Vero E6 cells assessed as inhibition of viral replication at 1 uM incubated for 24 hrs by IFA assay relative to control; assay type: functional; conditions: Severe acute respiratory syndrome coronavirus 2, Vero C1008
[2] = Half life in ICR mouse at 2.5 mg/kg, iv measured upto 24 hrs by LC-MS/MS analysis; assay type: ADME, organism-based; conditions: ICR, in vivo
Procedure, shortened: (§1)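 Male-unspecified ICR (CD-1) mice, N = 3 per group, were fasted 12 h. Compound in DMSO/0.5% HMPC (5/95, v/v) was given orally at 30 mg/kg or intravenously at 2.5 mg/kg. Femoral-vein blood was drawn at 0.25, 0.5, 1, 2, 4, 8 and 24 h, and serum analyte levels were measured by LC-MS/MS.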

[3] = Observed MRT (0 to infinity) in ICR mouse at 2.5 mg/kg, iv measured upto 24 hrs by LC-MS/MS analysis; assay type: ADME, organism-based; conditions: ICR, in vivo; procedure, shortened: as §1
[4] = Observed AUC (0 to infinity) in ICR mouse at 2.5 mg/kg, iv measured upto 24 hrs by LC-MS/MS analysis; assay type: ADME, organism-based; design: dose 2.5 mg/kg, time < 24 hrs, route iv; conditions: ICR, in vivo; procedure, shortened: as §1
[5] = Cmax in ICR mouse at 2.5 mg/kg, iv measured upto 24 hrs by LC-MS/MS analysis; assay type: ADME, organism-based; design: dose 2.5 mg/kg, time < 24 hrs, route iv; conditions: in vivo; procedure, shortened: as §1
[6] = AUClast in ICR mouse at 2.5 mg/kg, iv measured upto 24 hrs by LC-MS/MS analysis; assay type: ADME, organism-based; design: dose 2.5 mg/kg, time < 24 hrs, route iv; conditions: ICR, in vivo; procedure, shortened: as §1
[7] = Prodrug conversion in ICR mouse plasma assessed as Observed MRT (0 to infinity) of compound 5-chloro-4-fluoro-2-hydroxy-N-(4-(trifluoromethoxy)phenyl)benzamide at 30 mg/kg, po and 2.5 mg/kg, iv measured upto 24 hrs by LC-MS/MS analysis; assay type: ADME, organism-based; conditions: in vivo
Procedure, shortened: (§2)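 Prodrugs were given to fasted ICR (CD-1) mice (N = 3) in DMSO/0.5% HMPC (5/95), at 30 mg/kg po or 2.5 mg/kg iv. Serum from femoral-vein blood taken 0.25–24 h was analysed by LC-MS/MS for the released parent compound, with mole correction applied to the parameters.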

[8] = Prodrug conversion in ICR mouse plasma assessed as half life of compound 5-chloro-4-fluoro-2-hydroxy-N-(4-(trifluoromethoxy)phenyl)benzamide at 30 mg/kg, po and 2.5 mg/kg, iv measured upto 24 hrs by LC-MS/MS analysis; assay type: ADME, organism-based; conditions: in vivo; procedure, shortened: as §2
[9] = Prodrug conversion in ICR mouse plasma assessed as Cmax of compound 5-chloro-4-fluoro-2-hydroxy-N-(4-(trifluoromethoxy)phenyl)benzamide at 30 mg/kg, po and 2.5 mg/kg, iv measured upto 24 hrs by LC-MS/MS analysis; assay type: ADME, organism-based; design: time < 24 hrs, dose 30 mg/kg, route po; conditions: in vivo; procedure, shortened: as §2
[10] = Prodrug conversion in ICR mouse plasma assessed as Observed AUC (0 to infinity) of compound 5-chloro-4-fluoro-2-hydroxy-N-(4-(trifluoromethoxy)phenyl)benzamide at 30 mg/kg, po and 2.5 mg/kg, iv measured upto 24 hrs by LC-MS/MS analysis; assay type: ADME, organism-based; design: time < 24 hrs, dose 30 mg/kg, route po; conditions: in vivo; procedure, shortened: as §2
[11] = Prodrug conversion in ICR mouse plasma assessed as AUClast of compound 5-chloro-4-fluoro-2-hydroxy-N-(4-(trifluoromethoxy)phenyl)benzamide at 30 mg/kg, po and 2.5 mg/kg, iv measured upto 24 hrs by LC-MS/MS analysis; assay type: ADME, organism-based; design: dose 30 mg/kg, time < 24 hrs, route po; conditions: in vivo; procedure, shortened: as §2
[12] = Aqueous solubility of compound at 0.5 mg/mL in presence of acetonitrile by HPLC analysis; assay type: physicochemical; conditions: buffer
Procedure, shortened: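 Compound was suspended in water, vortexed vigorously and filtered through a 0.22 μm membrane. The filtrate was diluted 2-fold with 80% acetonitrile and analysed by reversed-phase amide HPLC. Concentration was read against a standard curve prepared from a 0.5 mg/mL solution in 80% acetonitrile. Single determination.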

[13] = Prodrug conversion in ICR mouse plasma assessed as oral bioavailability of compound 5-chloro-4-fluoro-2-hydroxy-N-(4-(trifluoromethoxy)phenyl)benzamide at 30 mg/kg measured upto 24 hrs by LC-MS/MS analysis; assay type: ADME, organism-based; conditions: in vivo; procedure, shortened: as §2
SARS-CoV-2 [14] = assay: Antiviral activity against SARS-CoV-2 infected in African green monkey Vero E6 cells assessed as inhibition of viral replication at 5 uM incubated for 24 hrs by IFA assay relative to control; assay type: functional; conditions: Severe acute respiratory syndrome coronavirus 2, Vero C1008
SARS-CoV-2 [15] = assay: Antiviral activity against SARS-CoV-2 infected in African green monkey Vero E6 cells assessed as inhibition of viral replication incubated for 24 hrs by IFA assay; assay type: functional, organism-based; conditions: Severe acute respiratory syndrome coronavirus 2, Vero C1008, 24 h
Vero C1008 = assay: Cytotoxicity against African green monkey Vero E6 cells assessed as reduction in cell viability measured after 48 hrs by CCK-8 assay; assay type: toxicity, cell-based; conditions: chlorocebus sabaeus, vero c1008, 48 h
[16] = Selectivity index, ratio of CC50 for cytotoxicity against African green monkey Vero E6 to EC50 for antiviral activity against SARS-CoV-2 infected in African green monkey Vero E6 cells; assay type: toxicity, cell-based, Vero C1008; conditions: read-out: Ratio CC50/EC50

O=C(Nc1ccc(OC(F)(F)F)cc1)c1cc(Cl)ccc1O
inhibition at 1 µM (SARS-CoV-2 [1]): 55%

CC(=O)Nc1ccc(NC(=O)c2cc(Cl)ccc2O)c(Cl)c1
inhibition at 1 µM (SARS-CoV-2 [1]): < 10%

N#Cc1ccc(Cl)cc1C(=O)Nc1ccc(C(F)(F)F)cc1
inhibition at 1 µM (SARS-CoV-2 [1]): < 10%

Nc1ccc(NC(=O)c2cc(Cl)ccc2O)c(Cl)c1
inhibition at 1 µM (SARS-CoV-2 [1]): < 10%

Oc1ccc(Cl)cc1-c1nnc(-c2ccc(C(F)(F)F)cc2)[nH]1
inhibition at 1 µM (SARS-CoV-2 [1]): < 10%

Oc1ccc(Cl)cc1-c1nnc(-c2ccc(C(F)(F)F)cc2)o1
inhibition at 1 µM (SARS-CoV-2 [1]): < 10%

O=C(NC(=O)c1cc(Cl)ccc1O)c1ccc(C(F)(F)F)cc1
inhibition at 1 µM (SARS-CoV-2 [1]): < 10%

O=C(NCc1ccc(C(F)(F)F)cc1)c1cc(Cl)ccc1O
inhibition at 1 µM (SARS-CoV-2 [1]): 55%

C[C@H](N)C(=O)Oc1cc(F)c(Cl)cc1C(=O)Nc1ccc(OC(F)(F)F)cc1.Cl
half-life [2]: 175 min | MRT inf [3]: 5.02 h | AUC(0-inf) [4]: 6700 ng·h/mL | Cmax [5]: 3360 ng/mL | AUC(0-t) at 24 h [6]: 6670 ng·h/mL

CC(C)C(=O)Oc1cc(F)c(Cl)cc1C(=O)Nc1ccc(OC(F)(F)F)cc1
MRT [7]: 5.52 h | t1/2 [8]: 3.03 h | Cmax [9]: 5175 ng/mL | AUC [10]: 17551 ng·h/mL | AUClast [11]: 17393 ng·h/mL | solubility [12]: 0.53 µg/mL | F [13]: 39.75%

COc1ccc(Cl)cc1C(=O)Nc1ccc(C(F)(F)F)cc1
inhibition at 1 µM (SARS-CoV-2 [1]): < 10%

CCC(CC)COC(=O)[C@H](C)N[P@](=O)(OC[C@H]1O[C@@](C#N)(c2ccc3c(N)ncnn23)[C@H](O)[C@@H]1O)Oc1ccccc1
inhibition at 5 µM (SARS-CoV-2 [14]): 99% | inhibition at 1 µM (SARS-CoV-2 [1]): < 10%

O=C(Nc1ccc(C(F)(F)F)cc1)c1cc(Cl)cnc1O
inhibition at 1 µM (SARS-CoV-2 [1]): 50%

O=C(Nc1ccc(SC(F)(F)F)cc1)c1cc(Cl)c(F)cc1O
EC50 (SARS-CoV-2 [15]): 1610 nM | CC50 (Vero C1008): 2630 nM | selectivity ratio [16]: 1.63 | inhibition at 1 µM (SARS-CoV-2 [1]): 87%
